{"source": "paper PMC7927141", "about": "(Molecular Pharmaceutics, 2021)", "key": {"[1]": {"system": "cancer cells (Neuro2A, EGI-1, TFK-1, Mz-ChA-1)", "test": "Association and uptake by flow cytometry and confocal microscopy", "format": "cell-based", "conditions": "20 μM, flow cytometry", "how_it_was_run": "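5 × 10^5 cells/well, grown 18 h. Medium replaced by nonsupplemented medium containing 20 μM test compound, free (0.4% DMSO final) or micelle-loaded, or Cy5-labelled micelles at 0.3 mg/mL. Incubated 1 or 4 h, rinsed twice with PBS, trypsinized, analysed by flow cytometry. Confocal imaging on coverslips after 0.5, 1 and 4 h at 37 °C, excitation 405/633 nm.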"}, "Neuro2A cells": {"system": "Neuro2A cells", "test": "In vitro cytotoxicity, SRB total protein assay, Neuro2A", "format": "cell-based, murine", "how_it_was_run": "(§1)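 Cells grown in RPMI 1640 with 10% FBS, penicillin/streptomycin and 2 mM L-glutamine at 37 °C, 5% CO2. Seeded at 5 × 10^4 cells/well and cultured 24 h. Then exposed 24, 48 or 72 h to free test compound (DMSO, 0.4% v/v final) or micelle-loaded test compound in HBS, 0–200 μM; HBS controls. After PBS wash, SRB total protein read at 564 nm, normalized to control. IC50 from sigmoidal variable-slope nonlinear regression.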"}, "EGI-1 cells": {"system": "EGI-1 cells", "test": "In vitro cytotoxicity, SRB total protein assay, EGI-1", "format": "cell-based", "conditions": "Homo sapiens", "how_it_was_run": "as §1"}, "Mz-ChA-1 cells": {"system": "Mz-ChA-1 cells", "test": "In vitro cytotoxicity, SRB total protein assay, Mz-ChA-1", "format": "cell-based, human", "how_it_was_run": "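Mz-ChA-1 cells in RPMI 1640 with 10% FBS, penicillin/streptomycin and 2 mM L-glutamine at 37 °C, 5% CO2. Seeded at 25 × 10^4 cells/well for slow growth, cultured 24 h. Then 24, 48 or 72 h with free test compound (DMSO, 0.4% v/v final) or micelle-encapsulated test compound in HBS, 0–200 μM; HBS-treated controls. PBS wash, SRB protein stain, absorbance 564 nm, viability versus control. IC50 by sigmoidal variable-slope curve fit.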"}, "Sk-ChA-1 cells": {"system": "Sk-ChA-1 cells", "test": "In vitro cytotoxicity, SRB total protein assay, Sk-ChA-1", "format": "cell-based", "conditions": "Homo sapiens", "how_it_was_run": "as §1"}, "TFK-1 cells": {"system": "TFK-1 cells", "test": "In vitro cytotoxicity, SRB total protein assay, TFK-1", "format": "cell-based", "conditions": "Homo sapiens", "how_it_was_run": "as §1"}, "[2]": {"test": "Circulation kinetics of Cy7-labeled curcumin micelles in mice", "format": "in vivo, BALB/c mice", "how_it_was_run": "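Female mice received 9% (w/w) curcumin-loaded Cy7-labelled mPEG-b-p(HPMA-Bz) micelles i.v. (500 mg polymer/kg, 100–200 μL). EDTA blood was drawn submandibularly at 1 min (set as 100% dose), 10 min and 1 h, and by cardiac puncture at 4 and 24 h. Plasma was ACN-extracted (1:4) and assayed for curcumin by C18 RP-HPLC at 425/254 nm. Parameters came from two-compartmental analysis.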"}, "[3]": {"test": "Biodistribution of Cy7-labeled curcumin micelles in mice", "format": "in vivo, BALB/c mice", "conditions": "4 and 24 h post-administration, iv 50 mg curcumin/kg in micelles"}, "[4]": {"conditions": "cited from earlier work"}, "[5]": {"system": "different types of cancer cell lines", "conditions": "cited from earlier work"}, "[6]": {"conditions": "read-out: IC50 after 48 and 72 h"}, "[7]": {"conditions": "female, BALB/c, mouse, plasma, iv, 7.8 mg/kg"}, "[8]": {"conditions": "iv, 50 mg curcumin/kg, two-compartmental"}}, "note": "Where two headings read alike, the source gives them in different places.", "data": [{"smiles": "COc1cc(/C=C/C(=O)CC(=O)/C=C/c2ccc(O)c(OC)c2)ccc1O", "note": "[free curcumin, curcumin]", "values": [{"measurement": "time of incubation until intracellular detection", "setting": "[1]", "result": "≤ 1", "unit": "h"}, {"measurement": "IC50", "setting": "Neuro2A cells; 24 h exposure", "result": "83.8 ± 13.5", "unit": "µM"}, {"measurement": "IC50", "setting": "Neuro2A cells; Mus musculus, N2a, 24 h, 24 h exposure", "result": 84, "unit": "µM"}, {"measurement": "IC50", "setting": "Neuro2A cells; Mus musculus, N2a, 48 h, 48 h exposure", "result": "15.6 ± 0.8", "unit": "µM"}, {"measurement": "IC50", "setting": "Neuro2A cells; Mus musculus, N2a, 72 h, 72 h exposure", "result": "23.3 ± 1.2", "unit": "µM"}, {"measurement": "IC50", "setting": "EGI-1 cells; EGI-1, 24 h", "result": "21.7 ± 0.5", "unit": "µM"}, {"measurement": "IC50", "setting": "EGI-1 cells; EGI-1, 48 h", "result": "18.2 ± 0.3", "unit": "µM"}, {"measurement": "IC50", "setting": "EGI-1 cells; EGI-1, 72 h", "result": "19.1 ± 0.3", "unit": "µM"}, {"measurement": "IC50", "setting": "EGI-1 cells; EGI-1, read-out: IC50 after 48 and 72 h", "result": "~20", "unit": "µM"}, {"measurement": "IC50", "setting": "Mz-ChA-1 cells; Homo sapiens, 24 h, Mz-ChA-1, 24 h exposure", "result": 48, "unit": "µM"}, {"measurement": "IC50", "setting": "Mz-ChA-1 cells; Homo sapiens, 48 h, Mz-ChA-1, 48 h exposure", "result": "38.4 ± 1.4", "unit": "µM"}, {"measurement": "IC50", "setting": "Mz-ChA-1 cells; Homo sapiens, 72 h, Mz-ChA-1, 72 h exposure", "result": "37.8 ± 1.1", "unit": "µM"}, {"measurement": "IC50", "setting": "Mz-ChA-1 cells; Mz-ChA-1, 24 h exposure", "result": "47.6 ± 1.6", "unit": "µM"}, {"measurement": "IC50", "setting": "Sk-ChA-1 cells; 24 h", "result": "33.9 ± 1.3", "unit": "µM"}, {"measurement": "IC50", "setting": "Sk-ChA-1 cells; 48 h", "result": "21.5 ± 0.4", "unit": "µM"}, {"measurement": "IC50", "setting": "Sk-ChA-1 cells; 72 h", "result": "21.3 ± 0.4", "unit": "µM"}, {"measurement": "IC50", "setting": "Sk-ChA-1 cells; [6]", "result": "~20", "unit": "µM"}, {"measurement": "IC50", "setting": "TFK-1 cells; 24 h", "result": "27.7 ± 0.9", "unit": "µM"}, {"measurement": "IC50", "setting": "TFK-1 cells; 48 h", "result": "20.1 ± 0.9", "unit": "µM"}, {"measurement": "IC50", "setting": "TFK-1 cells; 72 h", "result": "17.5 ± 0.5", "unit": "µM"}, {"measurement": "IC50", "setting": "TFK-1 cells; [6]", "result": "~20", "unit": "µM"}, {"measurement": "t1/2α relative to that reported for free curcumin", "setting": "[2]; curcumin after iv curcumin-loaded micelles vs literature free curcumin", "result": "~5", "unit": "times"}, {"measurement": "AUC(0-inf)", "setting": "[2]; [7]", "result": 319, "unit": "µg·h/mL"}, {"measurement": "clearance", "setting": "[2]; [7]", "result": 2.62, "unit": "mL/min/kg"}, {"measurement": "initial phase t1/2α", "setting": "[2]; iv, 50 mg curcumin/kg as curcumin-loaded micelles", "result": 6.7, "unit": "min"}, {"measurement": "V1", "setting": "[2]; [8]", "result": 0.086, "unit": "L/kg"}, {"measurement": "V2", "setting": "[2]; [8]", "result": 0.344, "unit": "L/kg"}, {"measurement": "loaded curcumin eliminated during the first hour", "setting": "[2]; iv, 50 mg/kg curcumin in micelles", "result": 90, "unit": "%"}, {"measurement": "curcumin concentration in the different organs", "setting": "[3]", "result": "0.2–3 μg/g tissue"}, {"measurement": "AUC", "setting": "[4]; 50 mg/kg in mice, noncompartmental analysis, ref 63 (Gao et al.)", "result": 60.3, "unit": "µg·h/mL"}, {"measurement": "normalized AUC", "setting": "[4]; two studies", "result": "1.2 (μg·h/mL)/(mg/kg)"}, {"measurement": "IC50", "setting": "[5]; read-out: IC50 mean ± SD", "result": "21 ± 17", "unit": "µM"}, {"measurement": "IC50", "setting": "[5]; read-out: IC50 range", "result": "1 to 100", "unit": "µM"}]}]}
